From ChEMBL document CHEMBL1641576, “Development of a new class of benzoylpyrrole-based PPARα/γ activators” (Bioorg Med Chem Lett, 2011)
Activity calls are given as the source filed them. The rule behind the calls is not given here.

Legend:
[1] = target: T1, Peroxisome proliferator-activated receptor alpha (Homo sapiens) (UniProt Q07869); assay: Agonist activity at human PPARalpha ligand binding domain expressed in COS-1 cells co-transfected with Gal4 at 10 uM by luciferase reporter gene assay relative to control; type: cell-based
T1 sequence (whole entry): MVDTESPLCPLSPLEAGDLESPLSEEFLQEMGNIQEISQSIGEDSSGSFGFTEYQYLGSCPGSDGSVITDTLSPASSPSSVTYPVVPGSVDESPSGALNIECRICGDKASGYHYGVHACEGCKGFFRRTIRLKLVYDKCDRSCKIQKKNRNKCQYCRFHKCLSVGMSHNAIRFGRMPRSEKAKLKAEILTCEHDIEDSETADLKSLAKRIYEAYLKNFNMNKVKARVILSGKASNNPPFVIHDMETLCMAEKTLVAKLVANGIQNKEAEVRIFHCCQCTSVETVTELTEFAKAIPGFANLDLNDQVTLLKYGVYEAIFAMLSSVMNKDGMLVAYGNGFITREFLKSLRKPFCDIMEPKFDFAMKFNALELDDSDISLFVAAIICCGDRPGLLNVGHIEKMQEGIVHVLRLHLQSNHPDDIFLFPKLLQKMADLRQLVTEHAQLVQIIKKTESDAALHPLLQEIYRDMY
Outline: (§1)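 COS-1 cells were seeded at 5 × 10⁴ cells/well and grown about 24 h at 37 °C under 5% CO₂ in DMEM with 10% charcoal-treated FCS. They were lipofected with a GAL4–PPAR ligand-binding-domain fusion plasmid plus a GAL4-responsive luciferase reporter. Medium was replaced at 4 h with medium containing compound; no-drug controls received 0.1% DMSO final. Cells were lysed after 24 h and luciferase was read. Results are reported as fold induction and EC50.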

Homo sapiens = species: Homo sapiens; assay: Selectivity ratio, ratio of EC50 for human PPARalpha ligand binding domain to EC50 for human PPARgamma ligand binding domain
[2] = target: T2, Peroxisome proliferator-activated receptor gamma (Homo sapiens, UniProt P37231); assay: Agonist activity at human PPARgamma ligand binding domain expressed in COS-1 cells co-transfected with Gal4 by luciferase reporter gene assay; type: cell-based
T2 sequence (P37231 whole entry): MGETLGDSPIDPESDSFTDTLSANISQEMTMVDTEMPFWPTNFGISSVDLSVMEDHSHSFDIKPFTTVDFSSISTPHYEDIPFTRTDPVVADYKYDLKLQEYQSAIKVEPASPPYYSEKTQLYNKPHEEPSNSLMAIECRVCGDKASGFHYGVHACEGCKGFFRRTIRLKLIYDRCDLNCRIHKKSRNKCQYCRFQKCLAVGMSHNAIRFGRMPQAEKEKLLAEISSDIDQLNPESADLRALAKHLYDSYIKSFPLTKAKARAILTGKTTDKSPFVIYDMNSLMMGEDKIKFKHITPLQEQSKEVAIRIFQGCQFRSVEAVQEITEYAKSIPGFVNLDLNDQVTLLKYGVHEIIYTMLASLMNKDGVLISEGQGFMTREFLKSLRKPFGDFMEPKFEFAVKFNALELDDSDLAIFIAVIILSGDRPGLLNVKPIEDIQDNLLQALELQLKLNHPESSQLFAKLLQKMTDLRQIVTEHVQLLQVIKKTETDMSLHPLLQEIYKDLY

[3] = target: T3, Peroxisome proliferator-activated receptor gamma (Homo sapiens) (UniProt P37231); assay: Agonist activity at human PPARgamma ligand binding domain expressed in COS-1 cells co-transfected with Gal4 by luciferase reporter gene assay relative to pioglitazone; type: cell-based
T3 sequence (whole entry): T2 sequence (P37231 whole entry)

[4] = target: T4, Peroxisome proliferator-activated receptor alpha (Homo sapiens, UniProt Q07869); assay: Agonist activity at human PPARalpha ligand binding domain expressed in COS-1 cells co-transfected with Gal4 by luciferase reporter gene assay; type: cell-based; outline: as §1
T4 sequence (Q07869 whole entry): T1 sequence (whole entry)

[5] = target: T1, Peroxisome proliferator-activated receptor alpha (Homo sapiens); assay: Agonist activity at human PPARalpha ligand binding domain expressed in COS-1 cells co-transfected with Gal4 by luciferase reporter gene assay relative to fenofibric acid; type: cell-based
Mus musculus [6] = assay: Toxicity in db/db mouse assessed as increase of body weight at 41 mg/kg administered with chow diet ad for 14 days; type: organism-based; design: dose 41 mg/kg; settings: in vivo, po, 336 h
Outline: (§2)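 […] male db/db mice were randomised into four groups and dosed for 14 days through drug admixed in rodent chow; controls received plain chow. Blood glucose, body weight and food intake were monitored. Values are means of 6 animals/group, compared with vehicle by Dunnett's or Student's test.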

Mus musculus [7] = assay: Toxicity in db/db mouse assessed as effect on food intake at 41 mg/kg administered with chow diet ad for 14 days; type: organism-based; design: dose 41 mg/kg; settings: in vivo, po, 336 h; outline: as §2
Mus musculus [8] = assay: Antidiabetic activity in db/db mouse assessed as reduction of blood glucose level at 41 mg/kg administered with chow diet ad for 14 days; type: functional, organism-based; design: dose 41 mg/kg; outline: as §2
Mus musculus [9] = assay: Antidiabetic activity in db/db mouse assessed as reduction of blood glucose level at 141 mg/kg administered with chow diet ad for 14 days; type: functional, organism-based; design: dose 141 mg/kg; outline: as §2
[10] = target: T5, Peroxisome proliferator-activated receptor alpha (Mus musculus) (UniProt P23204); assay: Agonist activity at mouse PPARalpha ligand binding domain expressed in COS-1 cells co-transfected with Gal4 by luciferase reporter gene assay relative to fenofibric acid; type: cell-based
T5 sequence (whole entry): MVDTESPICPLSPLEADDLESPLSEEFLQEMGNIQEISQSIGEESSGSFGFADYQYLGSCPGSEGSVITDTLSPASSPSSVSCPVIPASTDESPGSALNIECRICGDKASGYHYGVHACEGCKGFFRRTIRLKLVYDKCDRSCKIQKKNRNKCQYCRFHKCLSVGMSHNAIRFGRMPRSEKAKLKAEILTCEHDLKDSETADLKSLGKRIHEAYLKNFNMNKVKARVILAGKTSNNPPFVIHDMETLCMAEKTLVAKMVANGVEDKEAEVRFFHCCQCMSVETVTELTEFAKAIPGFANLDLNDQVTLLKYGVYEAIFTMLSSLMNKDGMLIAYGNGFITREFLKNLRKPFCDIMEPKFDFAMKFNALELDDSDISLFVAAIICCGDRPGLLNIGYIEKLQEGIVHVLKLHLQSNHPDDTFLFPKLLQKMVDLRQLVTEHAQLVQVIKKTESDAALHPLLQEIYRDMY

[11] = Volume of distribution at steady state in rat at 1 mg/kg, iv; type: ADME, organism-based; design: dose 1 mg/kg, route intravenous; settings: in vivo, read-out: Vdss
Outline: (§3)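 Single intravenous dose of the sodium salt given to rats. Plasma concentrations followed to derive AUC, half-life, plasma clearance and steady-state distribution volume.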

[12] = Half life in rat at 1 mg/kg, iv; type: ADME, organism-based; design: dose 1 mg/kg, route intravenous; settings: in vivo; outline: as §3
[13] = AUC in rat at 10 mg/kg, po; type: ADME, organism-based; design: dose 10 mg/kg, route oral; settings: plasma
Outline: (§4)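 Single oral dose of the sodium salt given to rats. Plasma profile used to derive AUC, Cmax, Tmax and bioavailability.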

Mus musculus [14] = assay: Toxicity in db/db mouse assessed as increase of body weight at 141 mg/kg administered with chow diet ad for 14 days; type: organism-based; design: dose 141 mg/kg; settings: in vivo, po, 336 h; outline: as §2
[15] = Cmax in rat at 10 mg/kg, po; type: ADME, organism-based; design: dose 10 mg/kg, route oral; settings: in vivo; outline: as §4
Mus musculus [16] = assay: Toxicity in db/db mouse assessed as effect on food intake at 141 mg/kg administered with chow diet ad for 14 days; type: organism-based; design: dose 141 mg/kg; settings: in vivo, po, 336 h; outline: as §2
[17] = Oral bioavailability in rat at 10 mg/kg; type: ADME, organism-based; settings: in vivo; outline: as §4
[18] = Tmax in rat at 10 mg/kg, po; type: ADME, organism-based; design: dose 10 mg/kg, route oral; settings: in vivo; outline: as §4
Mus musculus [19] = assay: Toxicity in db/db mouse assessed as increase of body weight at 15 mg/kg administered with chow diet ad for 14 days; type: organism-based; design: dose 15 mg/kg; settings: in vivo, po, 336 h; outline: as §2
[20] = AUC in rat at 1 mg/kg, iv; type: ADME, organism-based; design: dose 1 mg/kg, route intravenous; settings: plasma; outline: as §3
[21] = Clearance in rat at 1 mg/kg, iv; type: ADME, organism-based; design: dose 1 mg/kg, route intravenous; settings: in vivo; outline: as §3
Mus musculus [22] = assay: Toxicity in db/db mouse assessed as effect on food intake at 15 mg/kg administered with chow diet ad for 14 days; type: organism-based; design: dose 15 mg/kg; settings: in vivo, po, 336 h; outline: as §2
[23] = target: T6, Peroxisome proliferator-activated receptor alpha (Mus musculus, UniProt P23204); assay: Agonist activity at mouse PPARalpha ligand binding domain expressed in COS-1 cells co-transfected with Gal4 by luciferase reporter gene assay; type: cell-based; outline: as §1
T6 sequence (P23204 whole entry): T5 sequence (whole entry)

## Cc1ccccc1C(=O)c1cccn1C/C=C/c1cccc(OCC(=O)O)c1
[1]
  fold change (FC): 1.1

## COc1cccc(C(=O)c2cccn2C/C=C/c2cccc(OCC(=O)O)c2)c1
[1]
  fold change (FC): 1.4

## COc1ccc(C(=O)c2cccn2C/C=C/c2cccc(OCC(=O)O)c2)cc1
Homo sapiens
  Ratio EC50: 1.9
[2]
  EC50: 1.9 µM
[3]
  Emax: 16%
[4]
  EC50: 3.7 µM
[1]
  fold change (FC): 5.8
[5]
  Emax: 42%

## COc1ccc(C(=O)c2cccn2C/C=C/c2ccccc2OCC(=O)O)cc1
[1]
  fold change (FC): 0.8

## COc1ccc(C(=O)c2cccn2C/C=C/c2cccc(CC(=O)O)c2)cc1
Homo sapiens
  Ratio EC50: 11
[2]
  EC50: 2 µM
[3]
  Emax: 37%
[4]
  EC50: 21 µM
[1]
  fold change (FC): 1.6
[5]
  Emax: 43%

## COc1ccccc1C(=O)c1cccn1C/C=C/c1cccc(OCC(=O)O)c1
[1]
  fold change (FC): 0.9

## CC(C)(Oc1ccc(C(=O)c2ccc(Cl)cc2)cc1)C(=O)O [FENOFIBRIC ACID]
[4]
  EC50: 12 µM
[1]
  fold change (FC): 5.6

## Cc1cccc(C(=O)c2cccn2C/C=C/c2cccc(OCC(=O)O)c2)c1
[1]
  fold change (FC): 1.9

## CCc1ccc(CCOc2ccc(CC3SC(=O)NC3=O)cc2)nc1 (stereo unspecified) [PIOGLITAZONE]
Mus musculus [6]
  Activity: Toxic
Mus musculus [7]
  Activity: Toxic
Mus musculus [8]
  Activity: Active

## COc1ccc(C(=O)c2cccn2C/C=C/c2ccccc2CC(=O)O)cc1
[1]
  fold change (FC): 1

## COc1ccc(C(=O)c2cc(C)cn2C/C=C/c2ccc(Cl)cc2C(=O)NS(C)(=O)=O)cc1
Homo sapiens
  Ratio EC50: > 7.5
[2]
  EC50: 12 µM
[3]
  Emax: 19%
[4]
  EC50: > 90 µM
[1]
  fold change (FC): 0.9

## Cc1ccc(C(=O)c2cccn2C/C=C/c2cccc(OCC(=O)O)c2)cc1 [listing 1 of 2 here]
Mus musculus [9]
  Activity: Active
Homo sapiens
  Ratio EC50: 1.5
[3]
  Emax: 17%
[1]
  fold change (FC): 5.2
[10]
  Emax: 25%
[5]
  Emax: 37%

## COc1ccc(C(=O)c2cccn2C/C=C/c2ccc(CC(=O)O)cc2)cc1
[1]
  fold change (FC): 0.8

## COc1ccc(C(=O)c2cccn2C/C=C/c2ccc(OCC(=O)O)cc2)cc1
[1]
  fold change (FC): 3.5

## Cc1ccc(C(=O)c2cccn2C/C=C/c2cccc(OCC(=O)[O-])c2)cc1.[Na+]
[11]
  Vd: 0.3 L/kg
[12]
  half-life: 3.2 h
[13]
  AUC: 59000 ng·h/mL
Mus musculus [14]
  Activity: Non-toxic
[15]
  Cmax: 4300 ng/mL
Mus musculus [16]
  Activity: Non-toxic
[17]
  bioavailability: 42%
[18]
  Tmax: 4 h
Mus musculus [19]
  Activity: Non-toxic
[20]
  AUC: 14000 ng·h/mL
[21]
  clearance: 1.2 mL/min/kg
Mus musculus [22]
  Activity: Non-toxic

## Cc1ccc(C(=O)c2cccn2C/C=C/c2cccc(OCC(=O)O)c2)cc1 [listing 2 of 2 here]
[2]
  EC50: 1.2 µM
[4]
  EC50: 1.8 µM
[23]
  EC50: 4.9 µM
